# Calls of active or inactive are those of the source. The rule behind the calls is not given here.
# Assays:
# Enterococcus faecalis [1] = assay: Antibacterial activity against Enterococcus faecalis ATCC 29212 assessed as reduction in bacterial growth incubated for 18 to 24 hrs by broth microdilution method; format: functional; details: time 18-24 hrs
# Enterococcus faecalis [2] = assay: Inhibition of recombinant Enterococcus faecalis C-terminal His6-tagged DdlB expressed in Escherichia coli LMG194 assessed as residual activity using D-Ala as substrate at 100 uM preincubated with enzyme for 30 mins followed by substrate addition and measured after 20 mins by malachite green based colorimetric analysis relative to control; details: time 50.0 min
# In short: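 Purified E. faecalis His-tagged DdlB (20 mg/L) preincubated 30 min at 30 °C with 100 µM compound and 500 µM ATP in 20 mM Tris-HCl pH 7.4, 10 mM MgCl₂, 10 mM KCl, 10% DMSO; 1 mM D-Ala added, 20 min at 30 °C. Phosphate detected with malachite green reagent, A650 after 25 min dark; residual activity versus no-inhibitor control, triplicate.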
# Staphylococcus aureus [3] = assay: Antibacterial activity against Staphylococcus aureus ATCC 25923 assessed as reduction in bacterial growth incubated for 18 to 24 hrs by broth microdilution method; format: functional; details: time 18-24 hrs
# [4] = Inhibition of recombinant Enterococcus faecalis C-terminal His6-tagged DdlB expressed in Escherichia coli LMG194 using D-Ala as substrate preincubated with enzyme for 30 mins followed by substrate addition and measured after 20 mins by malachite green based colorimetric analysis
# In short: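 DdlB (20 mg/L) malachite green phosphate assay: enzyme, inhibitor and 500 µM ATP preincubated 30 min at 30 °C in Tris-HCl pH 7.4 buffer with MgCl₂, KCl and 10% DMSO, then 1 mM D-Ala for 20 min; A650 read. IC₅₀ from 11 concentrations, also run with 0.01% Triton X-100; mean ± SD of triplicates, n ≥ 2; EC₅₀ given where maximal inhibition stayed below 50%.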
# Enterococcus faecalis [5] = assay: Antibacterial activity against vancomycin resistant Enterococcus faecalis JH2-2::C1 harboring constitutive expression of Ddl and vanB ligase assessed as reduction in bacterial growth incubated for 18 to 24 hrs by broth microdilution method; format: functional; details: time 18-24 hrs
# In short: (§1)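 Broth microdilution in cation-adjusted Mueller-Hinton broth per CLSI; inoculum 10⁶ bacteria/mL. Two-fold serial dilutions, compound in broth with 5% DMSO mixed 1:1 with bacterial suspension, giving 2.5% DMSO final. Top concentration 0.1, 0.4 or 0.8 mM depending on solubility. Incubated 18–24 h at 37 °C. MIC = lowest concentration preventing visible growth.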
# Staphylococcus aureus [6] = assay: Antibacterial activity against methicillin and linezolid resistant Staphylococcus aureus NRS119 assessed as reduction in bacterial growth incubated for 18 to 24 hrs by broth microdilution method; format: functional; details: time 18-24 hrs; in short: as §1
# Enterococcus faecalis [7] = assay: Antibacterial activity against vancomycin resistant Enterococcus faecalis BM4390 harboring VanB mutant with inactive Ddl and constitutive expression of D-Ala-D-Lac assessed as reduction in bacterial growth incubated for 18 to 24 hrs by broth microdilution method; format: functional; details: time 18-24 hrs; in short: as §1
# Staphylococcus aureus [8] = assay: Antibacterial activity against methicillin resistant and vancomycin intermediate resistant Staphylococcus aureus MU50 assessed as reduction in bacterial growth incubated for 18 to 24 hrs by broth microdilution method; format: functional; details: time 18-24 hrs; in short: as §1
# Staphylococcus aureus [9] = assay: Antibacterial activity against hospital-acquired vancomycin resistant Staphylococcus aureus VRS-1 assessed as reduction in bacterial growth incubated for 18 to 24 hrs by broth microdilution method; format: functional; details: time 18-24 hrs; in short: as §1
# Enterococcus faecalis [10] = assay: Antibacterial activity against vancomycin resistant Enterococcus faecalis BM4575 harboring VanE genotype, constitutive expression of Ddl and VanE D-Ala-D-Ser ligase assessed as reduction in bacterial growth incubated for 18 to 24 hrs by broth microdilution method; format: functional; details: time 18-24 hrs; in short: as §1
# Escherichia coli = assay: Antibacterial activity against Escherichia coli ATCC 25922 assessed as reduction in bacterial growth incubated for 18 to 24 hrs by broth microdilution method; format: functional, organism-based; details: time 18-24 hrs
# In short: (§2)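 Microdilution in cation-adjusted Mueller-Hinton broth per CLSI; two-fold compound series in CAMHB with 5% DMSO mixed 1:1 with bacterial suspension, giving 10⁶ bacteria/mL inoculum and 2.5% DMSO final. Top concentrations 0.1, 0.4 or 0.8 mM depending on solubility. Incubated 18–24 h at 37 °C; MIC read as lowest concentration preventing visible growth.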
# Staphylococcus aureus [11] = assay: Antibacterial activity against hospital-acquired methicillin/ciprofloxacin and moxifloxacin resistant Staphylococcus aureus SA481 assessed as reduction in bacterial growth incubated for 18 to 24 hrs by broth microdilution method; format: functional; details: time 18-24 hrs; in short: as §1
# Pseudomonas aeruginosa = assay: Antibacterial activity against Pseudomonas aeruginosa PAO1 assessed as reduction in bacterial growth incubated for 18 to 24 hrs by broth microdilution method; format: functional, organism-based; details: time 18-24 hrs; in short: as §2
# Staphylococcus aureus [12] = assay: Antibacterial activity against community-acquired methicillin and erythromycin resistant Staphylococcus aureus SA325 assessed as reduction in bacterial growth incubated for 18 to 24 hrs by broth microdilution method; format: functional; details: time 18-24 hrs; in short: as §1
# Cell membrane = assay: Disruption of bacterial cell membrane in Staphylococcus aureus ATCC 25923 assessed as increase in PI uptake at 1 to 5 times MIC measured every 10 mins for 2 hrs by PI dye based spectrophotometry
# In short: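 Mid-log S. aureus ATCC 25923 (grown in MHB from OD₆₀₀ 0.05) washed into BET buffer (pH 7.5) at 1.11×10⁶ CFU/mL with 12 nM propidium iodide; compound at 1, 2, 5× MIC, 5% DMSO final. SDS 0.5% positive, buffer negative control. Fluorescence (ex 532/em 620 nm) read in the dark every 10 min for 2 h; triplicate.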
# Klebsiella pneumoniae = assay: Antibacterial activity against Klebsiella pneumoniae ATCC700603 assessed as reduction in bacterial growth incubated for 18 to 24 hrs by broth microdilution method; format: functional, organism-based; details: 700603, time 18-24 hrs; in short: as §2
MIC (Enterococcus faecalis [1]) [µM],Activity (Enterococcus faecalis [2]) [%],MIC (Staphylococcus aureus [3]) [µM],Compound,IC50 [4] [µM],MIC (Enterococcus faecalis [5]) [µM],MIC (Staphylococcus aureus [6]) [µM],MIC (Enterococcus faecalis [7]) [µM],MIC (Staphylococcus aureus [8]) [µM],MIC (Staphylococcus aureus [9]) [µM],MIC (Enterococcus faecalis [10]) [µM],Activity (Escherichia coli),MIC (Staphylococcus aureus [11]) [µM],Activity (Pseudomonas aeruginosa),MIC (Staphylococcus aureus [12]) [µM],Activity (Cell membrane),Activity (Klebsiella pneumoniae)
> 400,> 100,> 400,Fc1ccc2c(c1F)Oc1ccccc1-c1n[nH]c(=S)n1-2,,,,,,,,,,,,,
> 800,,> 800,Oc1ccccc1-c1n[nH]c(=S)n1-c1ccc(F)cc1,60,,,,,,,,,,,,
,,,CN[C@H](CC(C)C)C(=O)N[C@H]1C(=O)N[C@@H](CC(N)=O)C(=O)N[C@H]2C(=O)N[C@H]3C(=O)N[C@H](C(=O)N[C@H](C(=O)O)c4cc(O)cc(O)c4-c4cc3ccc4O)[C@H](O)c3ccc(c(Cl)c3)Oc3cc2cc(c3O[C@@H]2O[C@H](CO)[C@@H](O)[C@H](O)[C@H]2O[C@H]2C[C@](C)(N)[C@H](O)[C@H](C)O2)Oc2ccc(cc2Cl)[C@H]1O [VANCOMYCIN],,350,0.7,700,5,> 175,,,,,,,
> 100,> 100,> 100,COc1ccccc1C(=O)NNC(=S)Nc1ccc(Cl)c(Cl)c1,,,,,,,,,,,,,
> 800,> 50,> 800,COc1ccc(O)c(-c2n[nH]c(=S)n2-c2ccccc2)c1,133,,,,,,,,,,,,
> 400,> 100,> 400,Oc1ccccc1-c1n[nH]c(=S)n1-c1ccc(F)c(F)c1,,,,,,,,,,,,,
> 100,> 100,> 100,Oc1ccccc1-c1nnc(Nc2ccc(Cl)c(Cl)c2)s1,,,,,,,,,,,,,
> 400,> 100,> 400,Sc1nnc(-c2ccccc2)n1-c1ccccc1,,,,,,,,,,,,,
400,> 50,400,O=C(NNC(=S)Nc1ccc(F)c(F)c1)c1ccccc1O,0.92,,,,,,,inactive,,inactive,,,inactive
> 100,> 100,> 100,S=c1[nH]nc(-c2ccccc2)n1-c1ccc(Cl)c(Cl)c1,,,,,,,,,,,,,
,,,CC(=O)NC[C@H]1CN(c2ccc(N3CCOCC3)c(F)c2)C(=O)O1 [LINEZOLID],,,190,,3,,,,,,,,
> 100,,> 100,COc1ccc(O)c(C(=O)NNC(=S)Nc2ccccc2)c1,0.63,,,,,,,,,,,,
> 400,> 100,> 400,Nc1ccccc1C(=O)NNC(=S)Nc1ccccc1,,,,,,,,,,,,,
> 400,> 50,> 400,Oc1ccccc1/C=N/NC(=S)Nc1ccccc1,2.6,,,,,,,,,,,,
> 100,> 100,> 100,O=C(NNC(=S)Nc1ccc(Cl)c(Cl)c1)c1ccccc1,,,,,,,,,,,,,
> 400,> 100,> 400,COc1ccccc1-c1n[nH]c(=S)n1-c1ccc(Cl)c(Cl)c1,,,,,,,,,,,,,
> 100,> 100,> 100,Clc1ccc(Nc2nnc(-c3ccccc3)s2)cc1Cl,,,,,,,,,,,,,
> 800,> 100,> 800,Oc1ccccc1/N=C(/S)Nc1ccccc1,,,,,,,,,,,,,
,,,O=C(O)c1cn(C2CC2)c2cc(N3CCNCC3)c(F)cc2c1=O [CIPROFLOXACIN],,,,,,,,,770,,,,
> 800,> 100,> 800,Nc1ccccc1-c1n[nH]c(=S)n1-c1ccccc1,,,,,,,,,,,,,

Compound,MIC (Enterococcus faecalis [1]) [µM],Activity (Enterococcus faecalis [2]) [%],MIC (Staphylococcus aureus [3]) [µM],IC50 [4] [µM],MIC (Enterococcus faecalis [5]) [µM],MIC (Staphylococcus aureus [6]) [µM],MIC (Enterococcus faecalis [7]) [µM],MIC (Staphylococcus aureus [8]) [µM],MIC (Staphylococcus aureus [9]) [µM],MIC (Enterococcus faecalis [10]) [µM],Activity (Escherichia coli),MIC (Staphylococcus aureus [11]) [µM],Activity (Pseudomonas aeruginosa),MIC (Staphylococcus aureus [12]) [µM],Activity (Cell membrane),Activity (Klebsiella pneumoniae)
O=C(NNC(=S)Nc1ccc(Cl)c(Cl)c1)c1ccccc1O,50,,100,1.17,100,50,50,100,50,50,inactive,100,inactive,50,inactive,inactive
Oc1ccccc1-c1nnc(S)n1-c1ccccc1,> 800,> 100,> 800,,,,,,,,,,,,,
Oc1ccccc1NC(=S)Nc1ccc(Cl)c(Cl)c1,50,> 100,25,,50,50,50,50,100,100,inactive,50,inactive,50,,inactive
O=C(NNC(=S)Nc1ccc(C(F)(F)F)cc1)c1ccccc1O,50,,50,0.63,100,100,> 100,100,100,100,inactive,100,inactive,100,,inactive
O=C(NNC(=S)Nc1ccc(F)cc1)c1ccccc1O,200,,> 100,0.89,> 100,> 100,> 100,> 100,> 100,> 100,inactive,> 100,inactive,> 100,,inactive
O=C(NC(=S)NNC(=O)c1ccccc1O)c1ccc(Cl)c(Cl)c1,50,> 50,25,1.15,12.5,25,25,25,100,50,inactive,25,inactive,50,,inactive
O=C(NC(=S)NNC(=O)c1ccccc1O)c1ccccc1,100,> 50,100,0.81,> 100,> 100,> 100,> 100,100,> 100,inactive,100,inactive,100,,inactive
O=C(NNC(=S)Nc1ccc(F)c(F)c1F)c1ccccc1O,200,,200,0.64,> 400,400,> 400,400,400,400,inactive,400,inactive,400,,inactive
O=C(NNC(=S)Nc1ccccc1)c1ccccc1O,> 800,,800,0.74,> 800,> 800,> 800,800,800,> 800,inactive,800,inactive,800,,inactive
